Data: PubChem BioAssay AID624205 (Southern Research Specialized Biocontainment Screening …, 2012)
Several values for one entry are separate records, joined by “and”; a condition that tells them apart may be missing. Identical values can stand only once. Results filed as inconclusive are left out. Activity calls are given as the source filed them.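 How the source made its calls: active means viability under 80% at one or more tested concentrations, counted as toxic; inconclusive means replicate runs disagree on the viability criterion; inactive means viability at or above 80% at every dose.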

system: not listed separately; assay: Vero E6 cell cytotoxicity, dose response, cytotoxicity control for PfM18AAP inhibitor project, set 3 (AID 624205); conditions: Vero E6 viability, CellTiter-Glo luminescence, 72 h; at 50 µM (top of the series)
In short: (§1)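 Material: Vero E6 cells. Quantity: 3000 cells per well. Doses: 2-fold compound dilution series. Schedule: 72 h compound exposure at 37 °C with 5% CO2. Detection: CellTiter-Glo luminescence. Read-out basis: % viability versus vehicle wells, CC50 from 4-parameter fit bounded 0–100. Control set: DMSO vehicle wells.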

**Q.** Which viability does the source give for `COc1ccc(CCNC(=O)c2cc(C)ccc2N)cc1OC` here?
**A.** Its viability is 95.6% (inactive).

**Q.** With `CN(CCc1ccc(O)c(O)c1)c1ncnc2ccccc12` as the compound, how does the viability read?
**A.** Its viability is 95.4% (inactive).

**Q.** With `CC(Cc1ccc(O)c(O)c1)Nc1ccnc2ccccc12` (stereo not given) as the compound, how does the viability read?
**A.** The viability was 83.9% (inactive).

**Q.** For `COc1ccc(CCN(C)c2ncnc3ccccc23)cc1OC`, which viability is on record?
**A.** The viability was 85.7% (inactive).

**Q.** Which viability does the source give for `Oc1ccc(CCCNc2c3c(nc4ccccc24)CCCC3)cc1O` here?
**A.** The viability was 92.3% (inactive).

**Q.** Which viability does the source give for `Cc1cccc2c(NCCc3ccc(O)c(O)c3)ccnc12` here?
**A.** The viability was 95.1% (inactive).

**Q.** With `CN(CCCc1ccc(O)c(O)c1)c1ccnc2ccccc12` as the compound, how does the viability read?
**A.** The viability was 88.4% (inactive).

**Q.** With `COc1ccc(CCN(C)c2cc(C)nc3ccccc23)cc1OC` as the compound, how does the viability read?
**A.** Its viability is 80.7% (inactive).

**Q.** Which viability does the source give for `Oc1cccc(CCNc2ccnc3ccccc23)c1O` here?
**A.** The viability was 93.2% (inactive).

**Q.** For `CN(CCc1ccc(O)c(O)c1)c1ccnc2c(F)cccc12`, which viability is on record?
**A.** Its viability is 86% (inactive).

**Q.** With `Cc1cc(N(C)CCc2ccc(O)c(O)c2)c2ccccc2n1` as the compound, how does the viability read?
**A.** The viability was 89.8% (inactive).

system: Vero E6 viability, CellTiter-Glo luminescence, 72 h; assay: as above; conditions: not given
In short: as §1

**Q.** With `CCOc1ccc2nccc(N(C)CCc3ccc(OC)c(OC)c3)c2c1` as the compound, how does the CC50 read?
**A.** The CC50 was 41 µM.

**Q.** For `COc1cc(Br)c(CCNc2c3ccccc3nc3ccccc23)cc1OC`, which CC50 is on record?
**A.** The CC50 was 5.03 µM.

**Q.** Which CC50 does the source give for `CCN(CCc1ccc(O)c(O)c1)c1c2ccccc2nc2ccccc12` here?
**A.** The CC50 was 34.6 µM.

**Q.** Which CC50 does the source give for `CN(CCCc1ccc(O)c(O)c1)c1c2ccccc2nc2ccccc12` here?
**A.** The CC50 was 21.9 µM.

**Q.** With `COc1ccc(C2CCN(c3ccnc4ccccc34)CC2)cc1OC` as the compound, how does the CC50 read?
**A.** Its CC50 is 23.7 µM.

**Q.** Which CC50 does the source give for `COc1cc(Br)c(CCNc2ccnc3ccccc23)cc1OC` here?
**A.** Its CC50 is 15.9 µM.

**Q.** With `CC(C)(CNc1ccnc2ccccc12)c1ccc(O)c(O)c1` as the compound, how does the CC50 read?
**A.** Its CC50 is 15 µM.

**Q.** Which CC50 does the source give for `CCN(CC)Cc1cc(Nc2ccnc3cc(Cl)ccc23)ccc1O` here?
**A.** The CC50 was 40.1 µM.

**Q.** With `Nc1c2ccccc2nc2ccccc12` as the compound, how does the CC50 read?
**A.** Its CC50 is 10.3 µM.

**Q.** Which CC50 does the source give for `COc1ccc(CCCN(C)c2c3ccccc3nc3ccccc23)cc1OC` here?
**A.** The CC50 was 9.23 µM.

**Q.** Which CC50 does the source give for `CCN(CCc1ccc(OC)c(OC)c1)c1c2ccccc2nc2ccccc12` here?
**A.** Its CC50 is 15.4 µM.

**Q.** With `COc1ccc(CCNc2ccnc3cc(Cl)ccc23)cc1OC` as the compound, how does the CC50 read?
**A.** Its CC50 is 41.6 µM.

**Q.** With `COc1cc(Br)c(CCNc2c3c(nc4ccccc24)CCCC3)cc1OC` as the compound, how does the CC50 read?
**A.** The CC50 was 20.1 µM.

**Q.** For `COc1ccc(CCN(C)c2c3ccccc3nc3ccccc23)cc1OC`, which CC50 is on record?
**A.** The CC50 was 12.9 µM and 9.77 µM.
